Rows were chosen to be rich in hits. Some 2.9% of all compounds tested hit in one or more screens of this group.
SENP6 block: inhibitors of human SENP6 protease; Recombinant SENP6 catalytic domain, aminoluciferin luminescence; inhibition, % at 10 µM; 1.8% of 330,000 active; AID 2599;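 active = inhibition above about 50% at the single tested dose, limit read from the data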;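 note: plate controls were DMSO wells with enzyme for no effect and DMSO wells lacking enzyme for full effect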
HSP90 refold inh: blocks HSP90-mediated luciferase refolding in reticulocyte lysate; Rabbit reticulocyte lysate, luciferase refolding luminescence, 3 h; inhibition, % at 5.6 µM; 0.91% of 290,000 active;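 active = inhibition above the screen-wide mean plus 3 SD, computed separately per campaign, cut at about 16% in these data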;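 note: 0% = DMSO wells and 100% = 60 µM geldanamycin wells; inhibitors lower the luminescence because luciferase stays unfolded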
SENP7 block: blocks the human protease SENP7; Q9BQF6; recombinant SENP7, Z-RLRGG-aminoluciferin luminescence, 40 min; inhibition, % at 5 µM; 1.5% of 330,000 active;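 active = inhibition above about 50% at the single test dose, limit read from the data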;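 note: plate controls were DMSO with enzyme for no effect and no enzyme buffer wells for full effect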
Target sequence (Q9BQF6 706-1050 limits assumed): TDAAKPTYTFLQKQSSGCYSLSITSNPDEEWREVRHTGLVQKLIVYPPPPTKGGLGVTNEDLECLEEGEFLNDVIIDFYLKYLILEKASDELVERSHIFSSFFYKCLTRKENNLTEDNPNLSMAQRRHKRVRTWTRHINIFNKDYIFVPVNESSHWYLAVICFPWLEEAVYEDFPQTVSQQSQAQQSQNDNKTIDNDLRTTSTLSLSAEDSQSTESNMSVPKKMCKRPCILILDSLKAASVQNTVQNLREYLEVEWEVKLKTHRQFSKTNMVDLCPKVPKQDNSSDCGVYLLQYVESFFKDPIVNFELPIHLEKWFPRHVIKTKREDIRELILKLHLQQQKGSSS
SENP8 block-1: inhibitors of human SENP8 protease; inhibition, % at 10 µM; Q96LD8; AID 2540; purified SENP8, Z-RLRGG-aminoluciferin cleavage, luminescence; 1.2% of 330,000 active; in the data active = inhibition above about 50%
SENP8 block-2: inhibitors of human SENP8 protease | Q96LD8 | recombinant SENP8, Nedd8 substrate fluorescence | inhibition, % at 20 µM | 0.64% of 360,000 active | AID 602440; in the data active = inhibition mostly above about 40%, no sharp cut-off; inactive = mostly below about 27%
SENP1 FRET inh: inhibitors of human SENP1 SUMO protease catalytic domain; Q9P0U3; recombinant SENP1 catalytic domain, CyPet-SUMO1-YPet FRET cleavage; inhibition, % at 10 µM; 0.21% of 360,000 active; AID 624204;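 active = inhibition at least 30% at 10 µM, raw YFP signal under a set limit, fluorescence ratio 0.5 to 1.5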;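 note: 0% = enzyme with DMSO and 100% = no enzyme wells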
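Test system: human SENP1 catalytic domain; medium: Tris pH 8 buffer plus EDTA, NaCl, BME, BSA, NP40, catalase; incubation: 50 min reaction at room temperature; technique: FRET, CFP and YFP emission; controls: no-enzyme low control and enzyme-plus-DMSO high control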
SENP8 confirm: human SENP8 inhibition, confirmed; shares compounds with SENP7 block; Recombinant SENP8, Z-RLRGG-aminoluciferin luminescence, 60 min; inhibition, % at 12.5 µM; 40% of 6,200 active; AID 488912;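 active = mean inhibition across replicates above about 50%, limit read from the data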
SENP6 confirm: human SENP6 inhibition, confirmed | shares compounds with SENP7 block | recombinant SENP6, Z-RLRGG-aminoluciferin luminescence | inhibition, % at 12.5 µM | 58% of 6,200 active
SENP7 conf: human SENP7 inhibition, confirmed. 69% of 6,200 active. recombinant SENP7, Z-RLRGG-aminoluciferin luminescence, 40 min. inhibition, % at 12.5 µM. shares compounds with SENP7 block. AID 488917
Casp3 select: selectivity test for SENP inhibitors: human caspase-3 inhibition | shares compounds with SENP7 block | purified caspase-3, Z-DEVD-aminoluciferin luminescence, 60 min | inhibition, % at 12.5 µM | 60% of 6,200 active | AID 488918;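 active = mean inhibition above about 50%, limit read from the data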;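 note: plate controls were enzyme with DMSO for no effect and wells without caspase-3 for full effect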
Target sequence (P42574 28-227 limits assumed): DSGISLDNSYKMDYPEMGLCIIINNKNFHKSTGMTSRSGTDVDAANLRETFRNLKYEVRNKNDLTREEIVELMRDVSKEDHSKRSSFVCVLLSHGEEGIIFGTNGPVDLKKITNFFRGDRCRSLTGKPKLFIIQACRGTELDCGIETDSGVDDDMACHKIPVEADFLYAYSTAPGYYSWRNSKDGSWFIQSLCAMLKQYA
SENP luc ctr: luminescence interference (SENP counter-screen); 39% of 6,200 active; Pre-incubated SENP8/Z-RLRGG-aminoluciferin, luciferase luminescence interference; inhibition, % at 12.5 µM; shares compounds with SENP7 block;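 active = mean inhibition above about 50% when retested at one dose, limit read from the data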;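 note: plate controls were DMSO wells with completed reaction for no effect and substrate without enzyme for full effect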
* = called active by the depositor.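 Rule for the calls, unless noted: active = mean inhibition above about 50% in the one-dose retest (limit read from the data); inactive = the rest.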

What do the screens show for `COc1cc(NCc2ccccc2O)c2ncccc2c1`?
SENP6 block: 1; HSP90 refold inh: 3; SENP7 block: -6; SENP8 block-1: -9; SENP8 block-2: -23; SENP1 FRET inh: -37

What do the screens show for `Cc1ccc(O)c(N=Nc2ccccc2)n1`?
SENP6 block: 93*; SENP7 block: 100*; SENP8 block-1: 95*; SENP8 block-2: 8; SENP1 FRET inh: 1; SENP8 confirm: 95*; SENP6 confirm: 98*; SENP7 conf: 103*; Casp3 select: 96*; SENP luc ctr: 62*

Results for CCOC(=O)N1CCN(C(=O)CCN2C(=O)/C(=C\c3cccc(OC)c3)SC2=S)CC1 ?
SENP6 block: 6; HSP90 refold inh: -1; SENP7 block: 0; SENP8 block-1: 7; SENP8 block-2: 14; SENP1 FRET inh: 0

What do the screens show for `O=C(c1ccc2c(c1)OCO2)c1ccc[nH]1`?
SENP8 block-2: 6; SENP1 FRET inh: 0

How did CCCOc1c(Br)cc(C(=O)OCc2cc(=O)n3ccsc3n2)cc1OC do in these assays?
SENP8 block-2: -66; SENP1 FRET inh: 0

How did c1ccc(-c2nc3ccccc3[nH]2)nc1 do in these assays?
SENP6 block: 69*; HSP90 refold inh: 5; SENP7 block: 75*; SENP8 block-1: 48; SENP8 block-2: -29; SENP1 FRET inh: 0; SENP8 confirm: 61*; SENP6 confirm: 60*; SENP7 conf: 88*; Casp3 select: 90*; SENP luc ctr: 70*

Results for Cc1[nH]n(-c2ccc([N+](=O)[O-])cc2)c(=O)c1C=NCCN1CCN(C(=O)c2ccc(Br)cc2)CC1 ?
SENP6 block: 64*; HSP90 refold inh: -2; SENP7 block: 88*; SENP8 block-1: 49; SENP8 block-2: 31; SENP1 FRET inh: 2; SENP8 confirm: 19; SENP6 confirm: 16; SENP7 conf: 12; Casp3 select: 55*; SENP luc ctr: 56*

Results for COCC(C)NC(=O)c1noc2c1CCc1cc(OC)ccc1-2 (stereo not given) ?
SENP6 block: 53*; HSP90 refold inh: 3; SENP7 block: 52*; SENP8 block-1: 12; SENP8 block-2: 2; SENP1 FRET inh: -1; SENP8 confirm: 36; SENP6 confirm: 14; SENP7 conf: 74*; Casp3 select: 73*; SENP luc ctr: 60*

How did Nc1c(C(=O)c2ccc(Cl)cc2)sc2nsc(SCCN3CCOCC3)c12 do in these assays?
SENP6 block: -11; HSP90 refold inh: 2; SENP7 block: -2; SENP8 block-1: 0; SENP8 block-2: 38; SENP1 FRET inh: -38

What do the screens show for `CC(OC(=O)C1=COCCO1)C(=O)NC1CCCCC1` (stereo not given)?
SENP8 block-2: 8; SENP1 FRET inh: 0

How did Cc1ccc(/C=C/C(=O)c2ccccc2O)cc1 do in these assays?
SENP6 block: 6; HSP90 refold inh: 4; SENP7 block: 17; SENP8 block-1: 45; SENP8 block-2: 12; SENP1 FRET inh: 1

Results for CN(C)c1ccc(C=C2SC(=S)NC2=O)cc1 ?
SENP8 block-2: 39; SENP1 FRET inh: -34

What do the screens show for `Cc1ccc(C(=O)c2c3ccc(C(F)(F)F)cc3[n+]([O-])n2CCC(N)=O)cc1`?
SENP6 block: 9; HSP90 refold inh: -3; SENP7 block: -2; SENP8 block-1: -1; SENP8 block-2: -2; SENP1 FRET inh: 5

Results for C=C1CCc2c([nH]c3ccc(OCC(C)C)cc23)C1=O ?
SENP6 block: 95*; HSP90 refold inh: -1; SENP7 block: -2; SENP8 block-1: 8; SENP8 block-2: -279; SENP1 FRET inh: -15; SENP8 confirm: 12; SENP6 confirm: 4; SENP7 conf: 7; Casp3 select: 4; SENP luc ctr: 3

How did COc1ccc(NC(=O)c2nc3ccccc3s2)cc1 do in these assays?
SENP6 block: 95*; HSP90 refold inh: 13; SENP7 block: 97*; SENP8 block-1: 95*; SENP8 block-2: 9; SENP1 FRET inh: 0; SENP8 confirm: 4; SENP6 confirm: 98*; SENP7 conf: 102*; Casp3 select: 94*; SENP luc ctr: 75*

How did NS(=O)(=O)c1ccc(CCNC(=O)CSCC(=O)Nc2ccc(Cl)cc2)cc1 do in these assays?
SENP6 block: 2; SENP7 block: 2; SENP8 block-1: -8; SENP8 block-2: 9; SENP1 FRET inh: -2

What do the screens show for `CSCCC(N=C1NS(=O)(=O)c2ccccc21)C(=O)NCCc1ccccc1` (stereo not given)?
SENP6 block: 8; HSP90 refold inh: -4; SENP7 block: -2; SENP8 block-1: 4; SENP8 block-2: 0; SENP1 FRET inh: 1

Results for O=C(NCc1cnn(-c2ccccc2)c1)C1CCC(=O)N(C2CC2)C1 (stereo not given) ?
SENP6 block: -9; HSP90 refold inh: -4; SENP7 block: -5; SENP8 block-1: -7; SENP8 block-2: 6; SENP1 FRET inh: -3

Results for CN(C)c1ccc(/C=N/N2C(=O)c3ccccc3C2=O)cc1 ?
SENP6 block: -3; HSP90 refold inh: -1; SENP7 block: 91*; SENP8 block-1: 72*; SENP8 block-2: 26; SENP1 FRET inh: -10; SENP8 confirm: 28; SENP6 confirm: 71*; SENP7 conf: 61*; Casp3 select: 51*; SENP luc ctr: 18

What do the screens show for `COc1ccc(C(=O)Nc2nc3ccccc3c(=O)[nH]2)cc1`?
SENP6 block: 54*; HSP90 refold inh: 12; SENP7 block: 49; SENP8 block-1: 24; SENP8 block-2: 5; SENP1 FRET inh: 1; SENP8 confirm: 27; SENP6 confirm: 23; SENP7 conf: 59*; Casp3 select: 72*; SENP luc ctr: 41

How did CCN(CC)CCN(C)C1CCC(c2ccccc2)CC1 (stereo not given) do in these assays?
HSP90 refold inh: -2; SENP8 block-2: 7; SENP1 FRET inh: 3
